In ChEMBL document CHEMBL2417508, “Synthesis and evaluation of a 125I-labeled iminodihydroquinoline-derived tracer for imaging of voltage-gated sodium channels” (Bioorg Med Chem Lett, 2013) one finds IC50, Kd and Bmax data, which are given here for one compound.

Assay [1] can be described thus: Inhibition of voltage-gated sodium channel in rat brain homogenate. Type of assay: tissue-based. The method in brief:
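Radioligand displacement of [3H]batrachotoxin binding was measured in rat brain homogenates, and IC50 was derived.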

Assay [2] deals with Sodium channel protein type 2 subunit alpha (Rattus norvegicus, UniProt P04775). In words: Inhibition of rat brain voltage-gated sodium channel subunit alpha Nav1.2-mediated current expressed in CHO cells. Type of assay: cell-based.
Chain of Sodium channel protein type 2 subunit alpha (P04775 whole entry): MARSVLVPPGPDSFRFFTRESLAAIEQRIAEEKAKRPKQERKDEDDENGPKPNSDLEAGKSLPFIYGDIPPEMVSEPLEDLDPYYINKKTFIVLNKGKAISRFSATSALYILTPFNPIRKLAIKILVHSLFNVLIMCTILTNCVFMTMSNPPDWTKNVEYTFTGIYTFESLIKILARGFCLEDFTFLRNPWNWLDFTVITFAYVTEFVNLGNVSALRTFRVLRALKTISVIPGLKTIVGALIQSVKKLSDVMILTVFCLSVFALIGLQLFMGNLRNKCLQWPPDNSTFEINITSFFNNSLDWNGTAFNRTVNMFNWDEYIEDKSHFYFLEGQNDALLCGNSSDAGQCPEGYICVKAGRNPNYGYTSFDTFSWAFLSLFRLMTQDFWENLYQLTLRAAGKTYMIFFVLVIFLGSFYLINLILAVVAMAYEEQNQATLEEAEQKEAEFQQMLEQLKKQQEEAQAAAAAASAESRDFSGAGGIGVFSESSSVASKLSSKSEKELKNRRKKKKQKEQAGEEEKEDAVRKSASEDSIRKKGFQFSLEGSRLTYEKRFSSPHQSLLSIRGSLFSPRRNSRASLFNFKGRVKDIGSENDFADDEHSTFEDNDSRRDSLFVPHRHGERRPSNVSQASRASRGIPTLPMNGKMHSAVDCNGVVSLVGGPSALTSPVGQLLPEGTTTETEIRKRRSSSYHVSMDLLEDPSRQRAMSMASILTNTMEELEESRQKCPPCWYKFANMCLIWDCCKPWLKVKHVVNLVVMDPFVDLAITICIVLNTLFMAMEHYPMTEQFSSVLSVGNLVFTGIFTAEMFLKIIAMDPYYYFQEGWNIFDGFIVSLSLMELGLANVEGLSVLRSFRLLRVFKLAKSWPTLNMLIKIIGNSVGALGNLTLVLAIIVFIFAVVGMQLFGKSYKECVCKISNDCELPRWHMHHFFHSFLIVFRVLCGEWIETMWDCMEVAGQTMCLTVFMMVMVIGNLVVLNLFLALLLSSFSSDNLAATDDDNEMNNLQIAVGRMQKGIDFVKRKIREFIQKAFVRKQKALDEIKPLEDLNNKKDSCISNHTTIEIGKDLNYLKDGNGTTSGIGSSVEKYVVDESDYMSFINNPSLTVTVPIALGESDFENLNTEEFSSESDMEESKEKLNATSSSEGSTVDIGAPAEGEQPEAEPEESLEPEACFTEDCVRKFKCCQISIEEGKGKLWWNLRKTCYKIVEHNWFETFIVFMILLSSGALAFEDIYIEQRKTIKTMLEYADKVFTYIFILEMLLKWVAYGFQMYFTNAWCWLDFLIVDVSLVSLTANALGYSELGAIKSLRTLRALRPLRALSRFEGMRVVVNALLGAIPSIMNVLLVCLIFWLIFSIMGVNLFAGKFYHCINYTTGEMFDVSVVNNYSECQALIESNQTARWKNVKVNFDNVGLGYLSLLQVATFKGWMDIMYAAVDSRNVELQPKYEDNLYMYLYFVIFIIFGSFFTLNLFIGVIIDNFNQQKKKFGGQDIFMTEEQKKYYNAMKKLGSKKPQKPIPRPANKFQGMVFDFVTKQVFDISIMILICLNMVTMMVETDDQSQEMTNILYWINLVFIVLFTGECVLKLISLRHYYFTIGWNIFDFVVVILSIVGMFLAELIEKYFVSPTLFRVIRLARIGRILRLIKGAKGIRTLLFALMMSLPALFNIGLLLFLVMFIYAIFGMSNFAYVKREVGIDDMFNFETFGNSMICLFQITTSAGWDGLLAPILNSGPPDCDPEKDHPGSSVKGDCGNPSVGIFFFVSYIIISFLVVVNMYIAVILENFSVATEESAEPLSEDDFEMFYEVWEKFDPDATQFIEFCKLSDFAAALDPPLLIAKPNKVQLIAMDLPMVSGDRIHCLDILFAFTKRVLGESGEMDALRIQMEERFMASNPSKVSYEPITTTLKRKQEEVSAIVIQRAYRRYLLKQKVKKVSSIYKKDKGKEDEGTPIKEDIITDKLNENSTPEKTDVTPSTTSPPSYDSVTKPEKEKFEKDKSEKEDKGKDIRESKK
Assay [3] can be described thus: Binding affinity to voltage-gated sodium channel in rat brain synaptosomal membranes. Type of assay: cell membranes.
The species entered for a further assay is Rattus norvegicus. In words: Binding affinity to voltage-gated sodium channel in rat brain synaptosomal membranes relative to control. Type of assay: cell membranes.

pIC50, pKd: −log10 of the molar value.

One may read the pIC50 as −log10 of the IC50, conventionally taken in molar units. Read a low pIC50 as a large IC50. As a reminder, the pKd is the negative decadic logarithm of the Kd, by convention in mol/L. A lower pKd goes with a high Kd. On to `CCCCC/N=c1\ccn(Cc2ccccc2)c2cc(Cl)ccc12`, for which the pIC50 in assay [1] is 8.09; in assay [2], 8.05. In assay [3], this compound had a pKd of 8.66. The Bmax in the assay listed under Rattus norvegicus was determined as 5.4 pmol/mg.
